According to article PMC2782628 (Journal of medicinal chemistry, 2009):

What was measured:
[1] = target: iNOS (Mus musculus, UniProt P29477); test: Blocking study of [18F]9 uptake in LPS-treated mice; type: in vivo, C57BL/6N mice
[2] = target: recombinant human iNOS (Homo sapiens, UniProt P35228); test: NOS enzyme assay; type: biochemical; details: for activity in the iNOS assay: structure-activity discussion
Summary of the method: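 Recombinant iNOS in 50 mM Tris pH 7.4 with 1.0 mM NADPH, 3.8 µM each of FMN, FAD and tetrahydro-L-biopterin, 2.0 mM DTT and 2.0 µM L-arginine. Test compound was diluted in methanol or water. [3H]arginine (0.1 µCi) started the reaction, run 30 min at room temperature. Stopped with yttrium-silicate arginine-binding SPA beads in NaOH; beads settled 2 h, then counted. IC50 from inhibition curves, mean ± S.D., N≥3.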

[3] = target: recombinant human eNOS (Homo sapiens, UniProt P29474); test: NOS enzyme assay; type: biochemical; details: iNOS vs eNOS
Summary of the method: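 The eNOS buffer also had 20 µg/mL calmodulin and 1 mM CaCl2. [3H]arginine started the reaction, 30 min at room temperature. SPA arginine-binding beads stopped it; counted after 2 h. Mean ± S.D., N≥3.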

[4] = In vivo biodistribution time-course study in control vs. LPS-treated mice; design: species or system C57BL/6 mice; details: for Biodistribution Blood / Biodistribution Bone / Biodistribution Brain / Biodistribution Heart / Biodistribution Kidney / Biodistribution Liver / Biodistribution Lung / Biodistribution Muscle: mean ± SD, n = 4
Summary of the method: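 Mature male C57BL/6N mice (6-8 weeks), either given E. coli O127:B8 LPS in PBS (10 mg/kg i.v.) 6 h before tracer or left untreated. HPLC-purified [18F]-labelled test compound (~50 μCi in 10% ethanol/saline) injected i.v. via tail vein. Sacrificed at 5 min, 30 min, 1 h and 2 h. Blood, tissues and organs weighed and gamma-counted against diluted injectate standards, giving %ID/g (mean ± SD).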

Sequence of recombinant human iNOS (P35228 whole entry): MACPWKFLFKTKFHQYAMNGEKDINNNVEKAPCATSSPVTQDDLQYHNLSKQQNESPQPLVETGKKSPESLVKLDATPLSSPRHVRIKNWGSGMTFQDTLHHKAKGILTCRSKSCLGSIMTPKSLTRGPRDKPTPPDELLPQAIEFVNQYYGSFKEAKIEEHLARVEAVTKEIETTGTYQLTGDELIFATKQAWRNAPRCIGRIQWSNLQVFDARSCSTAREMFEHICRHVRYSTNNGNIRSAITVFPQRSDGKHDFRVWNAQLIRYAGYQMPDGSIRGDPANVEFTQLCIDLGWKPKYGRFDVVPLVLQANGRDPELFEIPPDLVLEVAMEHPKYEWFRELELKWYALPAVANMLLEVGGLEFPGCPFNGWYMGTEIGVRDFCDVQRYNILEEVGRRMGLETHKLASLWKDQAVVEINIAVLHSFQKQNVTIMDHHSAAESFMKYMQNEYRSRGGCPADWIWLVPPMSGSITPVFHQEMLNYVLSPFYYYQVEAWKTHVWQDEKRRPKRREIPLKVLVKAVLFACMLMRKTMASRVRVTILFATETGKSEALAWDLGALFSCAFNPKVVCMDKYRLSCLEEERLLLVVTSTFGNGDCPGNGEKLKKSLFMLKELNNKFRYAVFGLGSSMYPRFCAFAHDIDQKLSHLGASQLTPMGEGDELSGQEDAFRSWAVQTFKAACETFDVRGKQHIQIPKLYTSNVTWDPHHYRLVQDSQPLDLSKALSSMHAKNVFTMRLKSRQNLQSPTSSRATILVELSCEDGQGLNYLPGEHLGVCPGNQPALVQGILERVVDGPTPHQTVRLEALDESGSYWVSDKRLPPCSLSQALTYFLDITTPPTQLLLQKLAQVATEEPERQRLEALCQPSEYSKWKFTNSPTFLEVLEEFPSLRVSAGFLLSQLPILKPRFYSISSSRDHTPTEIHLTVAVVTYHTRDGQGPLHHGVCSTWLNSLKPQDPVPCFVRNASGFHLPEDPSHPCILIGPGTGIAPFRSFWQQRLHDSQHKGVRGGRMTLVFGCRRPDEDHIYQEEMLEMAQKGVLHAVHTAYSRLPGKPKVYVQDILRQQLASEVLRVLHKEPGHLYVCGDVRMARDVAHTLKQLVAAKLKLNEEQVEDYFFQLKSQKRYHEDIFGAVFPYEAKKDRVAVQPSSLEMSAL

## Cc1ccnc(N)c1 [Compound 1, 2-amino-4-methylpyridine]
[1]; blocking agent 10 mg/kg, i.v., data not shown
  blocking of the increased [18F]9 uptake in the LPS-treated mice: failed to block

## Nc1ccccn1 [Compound 2-AP, 2-aminopyridine, reference compound]
[2]
  IC50: 108 nM

## COC(C)Cc1cc(C)cc(N)n1 (centres unmarked) [Compound 13, 6-(2-Methoxypropyl)-4-methylpyridin-2-amine]
[2]
  activity in the iNOS assay: inactive

## Cc1cc(N)nc(CC(C)OCCF)c1 (centres unmarked) [Compound 15, 6-(2-(2-Fluoroethoxy)propyl)-4-methylpyridin-2-amine]
[2]
  activity in the iNOS assay: inactive

## Cc1cc(N)nc(CCCF)c1 [Compound 18, 6-(3-Fluoropropyl)-4-methylpyridin-2-amine]
[3]
  selectivity against eNOS: approximately 30 fold

## COCCC(C)Cc1cc(C)cc(N)n1 (centres unmarked) [Compound 27, 6-(4-methoxy-2-methylbutyl)-4-methylpyridin-2-amine]
[2]
  activity in the iNOS assay: inactive

## CSCCC(C)Cc1cc(C)cc(N)n1 (centres unmarked) [Compound 33, 4-Methyl-6-(2-methyl-4-(methylthio)butyl)pyridin-2-amine]
[2]
  activity in the iNOS assay: inactive

## CC(=N)NCc1cccc(CN)c1 [Compound 1400W, N-(3-(aminomethyl)benzyl)acetamidine]
[1]; mouse, in vivo
  tracer ([18F]9) uptake in the lungs and blood of the LPS-treated mice blocked: 32%

## Cc1cc(N)nc(CC(C)[18F])c1 (centres unmarked) [[^18F]9, [^18F]6-(2-Fluoropropyl)-4-methylpyridin-2-amine]
[4]; 5 min, Control mice
  Biodistribution Blood: 2.37±0.18 %ID/g
  Biodistribution Bone: 1.52±0.36 %ID/g
  Biodistribution Brain: 1.60±0.17 %ID/g
  Biodistribution Heart: 1.50±0.12 %ID/g
  Biodistribution Kidney: 20.6±2.4 %ID/g
  Biodistribution Liver: 33.2±3.3 %ID/g
  Biodistribution Lung: 3.33±0.28 %ID/g
  Biodistribution Muscle: 1.25±0.06 %ID/g
[4]; 5 min, LPS-treated mice
  Biodistribution Blood: 3.69±0.38 %ID/g
  Biodistribution Bone: 1.59±0.15 %ID/g
  Biodistribution Brain: 1.81±0.09 %ID/g
  Biodistribution Heart: 2.03±0.06 %ID/g
  Biodistribution Kidney: 26.7±4.1 %ID/g
  Biodistribution Liver: 24.6±3.1 %ID/g
  Biodistribution Lung: 4.32±0.32 %ID/g
  Biodistribution Muscle: 1.64±0.09 %ID/g
[4]; 30 min, Control mice
  Biodistribution Blood: 1.22±0.16 %ID/g
  Biodistribution Bone: 2.26±0.55 %ID/g
  Biodistribution Brain: 0.28±0.02 %ID/g
  Biodistribution Heart: 0.60±0.05 %ID/g
  Biodistribution Kidney: 7.30±0.66 %ID/g
  Biodistribution Liver: 10.7±0.3 %ID/g
  Biodistribution Lung: 1.14±0.13 %ID/g
  Biodistribution Muscle: 0.71±0.31 %ID/g
[4]; 30 min, LPS-treated mice
  Biodistribution Blood: 2.09±0.35 %ID/g
  Biodistribution Bone: 3.70±1.20 %ID/g
  Biodistribution Brain: 0.52±0.15 %ID/g
  Biodistribution Heart: 1.02±0.16 %ID/g
  Biodistribution Kidney: 10.9±2.8 %ID/g
  Biodistribution Liver: 7.06±0.28 %ID/g
  Biodistribution Lung: 1.84±0.27 %ID/g
  Biodistribution Muscle: 1.06±0.40 %ID/g
[4]; 1 h, Control mice
  Biodistribution Blood: 0.31±0.04 %ID/g
  Biodistribution Bone: 2.57±0.64 %ID/g
  Biodistribution Brain: 0.11±0.02 %ID/g
  Biodistribution Heart: 0.19±0.02 %ID/g
  Biodistribution Kidney: 2.20±0.25 %ID/g
  Biodistribution Liver: 2.59±0.49 %ID/g
  Biodistribution Lung: 0.31±0.06 %ID/g
  Biodistribution Muscle: 0.27±0.18 %ID/g
[4]; 1 h, LPS-treated mice
  Biodistribution Blood: 0.86±0.09 %ID/g
  Biodistribution Bone: 4.30±0.90 %ID/g
  Biodistribution Brain: 0.19±0.03 %ID/g
  Biodistribution Heart: 0.41±0.10 %ID/g
  Biodistribution Kidney: 3.95±0.53 %ID/g
  Biodistribution Liver: 2.63±0.52 %ID/g
  Biodistribution Lung: 0.73±0.17 %ID/g
  Biodistribution Muscle: 0.78±0.47 %ID/g
[4]; 2 h, Control mice
  Biodistribution Blood: 0.27±0.22 %ID/g
  Biodistribution Bone: 5.59±4.20 %ID/g
  Biodistribution Brain: 0.07±0.03 %ID/g
  Biodistribution Heart: 0.08±0.02 %ID/g
  Biodistribution Kidney: 0.80±0.27 %ID/g
  Biodistribution Liver: 0.74±0.23 %ID/g
  Biodistribution Lung: 0.15±0.03 %ID/g
  Biodistribution Muscle: 0.34±0.27 %ID/g
[4]; 2 h, LPS-treated mice
  Biodistribution Blood: 0.23±0.05 %ID/g
  Biodistribution Bone: 3.77±1.41 %ID/g
  Biodistribution Brain: 0.07±0.03 %ID/g
  Biodistribution Heart: 0.12±0.04 %ID/g
  Biodistribution Kidney: 0.91±0.63 %ID/g
  Biodistribution Liver: 0.42±0.15 %ID/g
  Biodistribution Lung: 0.18±0.09 %ID/g
  Biodistribution Muscle: 0.23±0.13 %ID/g
[4]; 5 min
  increase in injected dose/gram (ID/g) in the lungs, LPS-treated vs control mice: 30%
[4]; 30 min
  increase in injected dose/gram (ID/g) in the lungs, LPS-treated vs control mice: 60%
